The target in assay [1] is AeKir (Aedes aegypti, UniProt L0EQS9). The experiment in a line: fluorescence-based in vitro thallium. The note with it: HEK293. The class given is cell-based. In outline: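 Fluorescence thallium-flux read-out in HEK293 cells expressing AeKir under tetracycline induction. Signals normalized to baseline Tl+ flux in the same line left uninduced by tetracycline. IC50 is the mean ± SEM of at least three independent experiments. Percent inhibition is taken at the highest concentration tested.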

Assay [2] concerns first instar (Liverpool, LVP) Ae. aegypti. Kind of assay: larvae toxicity screen, small molecules added to the rearing water. The format is in vivo. The settings on record: for mortality at 48 h compared to VU854: 100 μM, first instar LVP larvae, one-way ANOVA, Dunnett's test; for mortality at 100 µM: Aedes aegypti, 48 h, read-out: mortality at 48 h.
In assay [3] the test system is first instar (LVP or PR) Ae. aegypti. The experiment in a line: larval toxicity concentration response curve. The format is in vivo.

Molecules are shown by their SMILES.

For orientation: inhibition means the change of the read-out against control, counted positive when it falls. A word on the mortality: it is the percentage killed. On to `O=[N+]([O-])c1ccc(N2CCN(S(=O)(=O)c3ccc(F)cc3)CC2)cc1F` [Compound 8, 1-(3-fluoro-4-nitrophenyl)-4-((4-fluorophenyl)sulfonyl)piperazine], for which the inhibition at 30000 µM in assay [1] is 100%. For the same compound, in assay [2], the “mortality at 48 h compared to VU854” value was “significantly greater mortality” and the mortality at 100 µM came to 100%. The “times more potent against the LVP strain (versus PR)” value in assay [3] (CRC, 48 h) was ~ 2 times.
With `O=[N+]([O-])c1ccc(N2CCN(S(=O)(=O)c3ccc(F)cc3)CC2)cc1NCc1ccco1` [Compound 9a, 5-(4-((4-fluorophenyl)sulfonyl)piperazin-1-yl)-N-(furan-2-ylmethyl)-2-nitroaniline], in assay [1], the inhibition at 30000 µM was determined as 96%.
Take `Cc1cc(CNc2cc(N3CCN(S(=O)(=O)c4ccc(F)cc4)CC3)ccc2[N+](=O)[O-])no1` [Compound 9f, 5-(4-((4-fluorophenyl)sulfonyl)piperazin-1-yl)-N-((5-methylisoxazol-3-yl)methyl)-2-nitroaniline]: in assay [1], the inhibition at 30000 µM stood at 109%.
On the same count and under the same terms, then `Cc1nnc(CNc2cc(N3CCN(S(=O)(=O)c4ccc(F)cc4)CC3)ccc2[N+](=O)[O-])o1` [Compound 9g, 5-(4-((4-fluorophenyl)sulfonyl)piperazin-1-yl)-N-((5-methyl-1,3,4-oxadiazol-2-yl)methyl)-2-nitroaniline], with 110%; and `O=[N+]([O-])c1ccc(N2CCN(S(=O)(=O)c3ccc(F)cc3)CC2)cc1NCc1nccs1` [Compound 9h, 5-(4-((4-fluorophenyl)sulfonyl)piperazin-1-yl)-2-nitro-N-(thiazol-2-ylmethyl)aniline], with 97%; and `CC(Nc1cc(N2CCN(S(=O)(=O)c3ccc(F)cc3)CC2)ccc1[N+](=O)[O-])c1nccs1` (stereo not shown) [Compound 9i, 5-(4-((4-fluorophenyl)sulfonyl)piperazin-1-yl)-2-nitro-N-(1-(thiazol-2-yl)ethyl)aniline], with 107%.
The same measure, in the same setting: to `Cc1ncc(CNc2cc(N3CCN(S(=O)(=O)c4ccc(F)cc4)CC3)ccc2[N+](=O)[O-])s1` [Compound 9j, 5-(4-((4-fluorophenyl)sulfonyl)piperazin-1-yl)-N-((2-methylthiazol-5-yl)methyl)-2-nitroaniline] belongs 111%.
On the same count and under the same terms, then `O=[N+]([O-])c1ccc(N2CCN(S(=O)(=O)c3ccc(F)cc3)CC2)cc1NCc1ncco1` [Compound 9k, 5-(4-((4-fluorophenyl)sulfonyl)piperazin-1-yl)-2-nitro-N-(oxazol-2-ylmethyl)aniline], with 98%.
With `CC(Nc1cc(N2CCN(S(=O)(=O)c3ccc(F)cc3)CC2)ccc1[N+](=O)[O-])c1ncco1` (stereo not shown) [Compound 9l, 5-(4-((4-fluorophenyl)sulfonyl)piperazin-1-yl)-2-nitro-N-(1-(oxazol-2-yl)ethyl)aniline], the inhibition at 30000 µM in assay [1] was determined as 109%.
The same measure, in the same setting: to `O=[N+]([O-])c1ccc(N2CCN(S(=O)(=O)c3ccc(F)cc3)CC2)cc1NCc1cnco1` [Compound 9m, 5-(4-((4-fluorophenyl)sulfonyl)piperazin-1-yl)-2-nitro-N-(oxazol-5-ylmethyl)aniline] belongs 99%.
Regarding `Cc1cnc(CNc2cc(N3CCN(S(=O)(=O)c4ccc(F)cc4)CC3)ccc2[N+](=O)[O-])o1` [Compound 9n, 5-(4-((4-fluorophenyl)sulfonyl)piperazin-1-yl)-N-((5-methyloxazol-2-yl)methyl)-2-nitroaniline], the inhibition at 30000 µM in assay [1] was 100%. In addition, the “mortality at 48 h compared to VU854” value in assay [2] is recorded as “similarly efficacious as VU854”.
In the case of `Cc1ncc(CNc2cc(N3CCN(S(=O)(=O)c4ccc(F)cc4)CC3)ccc2[N+](=O)[O-])o1` [Compound 9o, 5-(4-((4-fluorophenyl)sulfonyl)piperazin-1-yl)-N-((2-methyloxazol-5-yl)methyl)-2-nitroaniline], the inhibition at 30000 µM in assay [1] was 106%.
On to `O=[N+]([O-])c1ccc(N2CCN(S(=O)(=O)c3ccc(F)cc3)CC2)cc1NCc1ncon1` [Compound 9p, N-((1,2,4-oxadiazol-3-yl)methyl)-5-(4-((4-fluorophenyl)sulfonyl)piperazin-1-yl)-2-nitroaniline], for which the inhibition at 30000 µM in assay [1] came to 109%. Moreover, the “mortality at 48 h compared to VU854” value in assay [2] is reported as “significantly greater mortality”. The mortality at 100 µM is 99% in assay [2] and approximately 50% in assay [3] (Aedes aegypti, 48 h, read-out: maximal mortality within 48 h). Also, the “pathology observed in treated larvae” value in assay [3] (contiguous trail of excrement from midgut beyond the rectum) is “constipation or excretory failure”.
As for `Cc1nc(CNc2cc(N3CCN(S(=O)(=O)c4ccc(F)cc4)CC3)ccc2[N+](=O)[O-])no1` [Compound 9q, 5-(4-((4-fluorophenyl)sulfonyl)piperazin-1-yl)-N-((5-methyl-1,2,4-oxadiazol-3-yl)methyl)-2-nitroaniline], the inhibition at 30000 µM in assay [1] is 109%. In assay [2], the “mortality at 48 h compared to VU854” value is on record as “similarly efficacious as VU854”.
With `O=[N+]([O-])c1ccc(N2CCN(S(=O)(=O)c3ccc(F)cc3)CC2)cc1NCc1ccon1` [Compound 9r, 5-(4-((4-fluorophenyl)sulfonyl)piperazin-1-yl)-N-(isoxazol-3-ylmethyl)-2-nitroaniline], the inhibition at 30000 µM in assay [1] is 99%.
Take `Cc1nnc(CNc2cc(N3CCN(S(=O)(=O)c4ccc(F)cc4)CC3)ccc2[N+](=O)[O-])s1` [Compound 9s, 5-(4-((4-fluorophenyl)sulfonyl)piperazin-1-yl)-N-((5-methyl-1,3,4-thiadiazol-2-yl)methyl)-2-nitroaniline]: the inhibition at 30000 µM in assay [1] worked out at 61%. Besides, the “mortality at 48 h compared to VU854” value in assay [2] is “similarly efficacious as VU854”.
For the compound `O=[N+]([O-])c1ccc(N2CCN(S(=O)(=O)c3ccc(F)cc3)CC2)cc1NCc1cc2ccccc2o1` [Compound 9t, N-(benzofuran-2-ylmethyl)-5-(4-((4-fluorophenyl)sulfonyl)piperazin-1-yl)-2-nitroaniline], in assay [1], the inhibition at 30000 µM turned out to be 10%.
Turning to `O=[N+]([O-])c1ccc(N2CCN(S(=O)(=O)c3ccc(F)cc3)CC2)cc1NCc1nc2ccccc2o1` [Compound 9u, N-(benzo[d]oxazol-2-ylmethyl)-5-(4-((4-fluorophenyl)sulfonyl)piperazin-1-yl)-2-nitroaniline], in assay [1], the inhibition at 30000 µM is 29%.

Values taken from PMC7856040 (ChemMedChem, 2020).
